Test results from ChEMBL document CHEMBL1157465, “Design, synthesis, and biological evaluation of novel 3-aryl-4-(1H-indole-3yl)-1,5-dihydro-2H-pyrrole-2-ones as vascular endothelial growth factor receptor (VEGF-R) inhibitors” (J Med Chem, 2008).

Columns and labels:
[1] = target: Vascular endothelial growth factor receptor 3 (Homo sapiens, UniProt P35916); assay: Inhibition of human recombinant VEGFR3
Procedure, shortened: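 Recombinant human tyrosine kinases (EPHB4, TIE2, VEGF-R2, VEGF-R3), expressed in Sf9 insect cells as GST- or His-fusions, with poly(Glu,Tyr) 4:1 as substrate. Conditions: 1 µM [γ-33P]ATP, pH 7.5 HEPES buffer with Mg/Mn, DTT and vanadate, 30 °C for 80 min, 1% DMSO. Ten concentrations were tested and IC50 came from scintillation counting of incorporated 33P.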

[2] = target: T1, Receptor-type tyrosine-protein kinase FLT3 (Homo sapiens, UniProt P36888); assay: Inhibition of human recombinant FLT3
T1 sequence (P36888 whole entry): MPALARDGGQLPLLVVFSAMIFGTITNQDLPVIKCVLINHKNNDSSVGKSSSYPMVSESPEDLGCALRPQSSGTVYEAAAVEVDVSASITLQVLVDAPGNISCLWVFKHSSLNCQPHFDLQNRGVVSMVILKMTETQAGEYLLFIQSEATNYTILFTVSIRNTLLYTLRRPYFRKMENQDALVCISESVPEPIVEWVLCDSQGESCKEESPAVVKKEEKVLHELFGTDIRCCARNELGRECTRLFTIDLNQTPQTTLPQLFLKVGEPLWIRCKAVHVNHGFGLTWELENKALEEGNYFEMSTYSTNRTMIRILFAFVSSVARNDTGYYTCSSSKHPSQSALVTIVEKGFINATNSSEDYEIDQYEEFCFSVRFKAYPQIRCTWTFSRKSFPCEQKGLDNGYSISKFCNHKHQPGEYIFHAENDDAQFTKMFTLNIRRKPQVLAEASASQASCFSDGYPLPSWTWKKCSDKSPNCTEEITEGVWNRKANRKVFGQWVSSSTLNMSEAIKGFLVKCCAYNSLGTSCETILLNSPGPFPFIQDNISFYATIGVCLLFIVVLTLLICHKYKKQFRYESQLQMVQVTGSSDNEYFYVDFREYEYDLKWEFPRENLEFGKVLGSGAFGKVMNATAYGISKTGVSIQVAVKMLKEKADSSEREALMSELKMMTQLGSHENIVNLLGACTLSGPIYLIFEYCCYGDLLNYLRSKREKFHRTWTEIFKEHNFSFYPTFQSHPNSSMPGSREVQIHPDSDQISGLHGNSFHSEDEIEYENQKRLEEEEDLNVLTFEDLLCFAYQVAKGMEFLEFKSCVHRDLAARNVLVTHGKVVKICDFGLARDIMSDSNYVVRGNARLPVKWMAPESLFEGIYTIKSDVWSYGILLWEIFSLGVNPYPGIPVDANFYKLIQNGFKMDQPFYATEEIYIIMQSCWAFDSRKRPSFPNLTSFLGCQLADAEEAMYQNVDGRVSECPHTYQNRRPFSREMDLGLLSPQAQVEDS
Procedure, shortened: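 Human kinases expressed in Sf9 cells via baculovirus as GST or His fusions and affinity purified. 33PanQinase assay in 60 mM HEPES-NaOH pH 7.5, 3 mM MgCl2, 3 mM MnCl2, 3 µM orthovanadate, 1.2 mM DTT, 1 µM [γ-33P]ATP, 1% DMSO; 30 °C, 80 min. Substrates: poly(Glu,Tyr) 4:1 for ERBB2, IGF1-R and SRC; poly(Ala,Glu,Lys,Tyr) 6:2:5:1 for FLT3. IC50 from 10 concentrations by scintillation counting.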

[3] = target: T2, Serine/threonine-protein kinase PLK4 (Homo sapiens, UniProt O00444); assay: Inhibition of human recombinant SAK
T2 sequence (O00444 whole entry): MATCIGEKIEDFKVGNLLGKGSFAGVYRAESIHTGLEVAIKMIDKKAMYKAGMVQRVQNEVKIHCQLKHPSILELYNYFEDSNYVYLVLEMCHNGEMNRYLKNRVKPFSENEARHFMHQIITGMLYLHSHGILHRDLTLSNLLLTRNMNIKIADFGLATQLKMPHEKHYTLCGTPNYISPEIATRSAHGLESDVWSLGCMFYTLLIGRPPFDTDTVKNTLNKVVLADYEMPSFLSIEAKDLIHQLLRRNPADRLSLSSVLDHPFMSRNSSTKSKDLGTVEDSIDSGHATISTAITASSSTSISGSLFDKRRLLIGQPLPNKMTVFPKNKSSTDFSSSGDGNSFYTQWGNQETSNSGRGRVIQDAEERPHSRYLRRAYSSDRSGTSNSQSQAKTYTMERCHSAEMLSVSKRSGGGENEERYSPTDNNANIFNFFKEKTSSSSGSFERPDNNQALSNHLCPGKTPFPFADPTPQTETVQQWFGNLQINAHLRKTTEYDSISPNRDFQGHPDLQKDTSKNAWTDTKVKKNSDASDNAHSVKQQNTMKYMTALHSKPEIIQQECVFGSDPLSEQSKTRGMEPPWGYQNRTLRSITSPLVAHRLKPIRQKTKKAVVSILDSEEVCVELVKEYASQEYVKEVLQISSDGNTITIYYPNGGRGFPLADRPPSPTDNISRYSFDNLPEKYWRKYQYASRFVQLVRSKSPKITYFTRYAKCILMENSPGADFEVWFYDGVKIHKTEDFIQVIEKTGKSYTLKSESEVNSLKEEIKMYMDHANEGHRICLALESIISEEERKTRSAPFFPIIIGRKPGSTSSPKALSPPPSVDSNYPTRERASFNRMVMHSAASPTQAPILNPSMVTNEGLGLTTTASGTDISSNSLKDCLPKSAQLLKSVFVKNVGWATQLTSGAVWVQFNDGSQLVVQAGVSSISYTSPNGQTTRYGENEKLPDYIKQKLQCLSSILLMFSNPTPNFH
Procedure, shortened: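 Human kinase expressed from cDNA in Sf9 cells (baculovirus) as GST- or His-tagged protein, affinity-purified. 10 compound concentrations, 1% DMSO final, 30 °C for 80 min. Stopped with H₃PO₄, 33P incorporation counted, IC50 derived.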

Aurora kinase A = target: T3, Aurora kinase A (Homo sapiens, UniProt O14965); assay: Inhibition of human recombinant Aurora A
T3 sequence (O14965 whole entry): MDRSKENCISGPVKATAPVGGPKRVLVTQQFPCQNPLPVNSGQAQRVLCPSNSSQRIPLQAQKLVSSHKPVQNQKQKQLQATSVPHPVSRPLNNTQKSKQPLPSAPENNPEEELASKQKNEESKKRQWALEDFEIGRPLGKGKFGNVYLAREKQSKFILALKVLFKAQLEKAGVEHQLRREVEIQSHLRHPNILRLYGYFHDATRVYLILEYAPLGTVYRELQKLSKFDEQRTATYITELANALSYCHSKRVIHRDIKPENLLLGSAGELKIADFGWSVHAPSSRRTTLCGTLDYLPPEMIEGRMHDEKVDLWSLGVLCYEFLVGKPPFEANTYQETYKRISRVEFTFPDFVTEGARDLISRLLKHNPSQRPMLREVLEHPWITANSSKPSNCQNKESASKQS
Procedure, shortened: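 Aurora-A or Aurora-B, human cDNA expressed in Sf9 cells as tagged recombinant protein, phosphorylating Tetra(LRRWSLG). Reactions used 60 mM HEPES pH 7.5, Mg2+/Mn2+ (3 mM each), 1.2 mM DTT, vanadate and 1 µM [γ-33P]ATP, ran 80 min at 30 °C and were stopped with 2% H3PO4.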

Sequence of Vascular endothelial growth factor receptor 3 (P35916 whole entry, the tested form may be a part): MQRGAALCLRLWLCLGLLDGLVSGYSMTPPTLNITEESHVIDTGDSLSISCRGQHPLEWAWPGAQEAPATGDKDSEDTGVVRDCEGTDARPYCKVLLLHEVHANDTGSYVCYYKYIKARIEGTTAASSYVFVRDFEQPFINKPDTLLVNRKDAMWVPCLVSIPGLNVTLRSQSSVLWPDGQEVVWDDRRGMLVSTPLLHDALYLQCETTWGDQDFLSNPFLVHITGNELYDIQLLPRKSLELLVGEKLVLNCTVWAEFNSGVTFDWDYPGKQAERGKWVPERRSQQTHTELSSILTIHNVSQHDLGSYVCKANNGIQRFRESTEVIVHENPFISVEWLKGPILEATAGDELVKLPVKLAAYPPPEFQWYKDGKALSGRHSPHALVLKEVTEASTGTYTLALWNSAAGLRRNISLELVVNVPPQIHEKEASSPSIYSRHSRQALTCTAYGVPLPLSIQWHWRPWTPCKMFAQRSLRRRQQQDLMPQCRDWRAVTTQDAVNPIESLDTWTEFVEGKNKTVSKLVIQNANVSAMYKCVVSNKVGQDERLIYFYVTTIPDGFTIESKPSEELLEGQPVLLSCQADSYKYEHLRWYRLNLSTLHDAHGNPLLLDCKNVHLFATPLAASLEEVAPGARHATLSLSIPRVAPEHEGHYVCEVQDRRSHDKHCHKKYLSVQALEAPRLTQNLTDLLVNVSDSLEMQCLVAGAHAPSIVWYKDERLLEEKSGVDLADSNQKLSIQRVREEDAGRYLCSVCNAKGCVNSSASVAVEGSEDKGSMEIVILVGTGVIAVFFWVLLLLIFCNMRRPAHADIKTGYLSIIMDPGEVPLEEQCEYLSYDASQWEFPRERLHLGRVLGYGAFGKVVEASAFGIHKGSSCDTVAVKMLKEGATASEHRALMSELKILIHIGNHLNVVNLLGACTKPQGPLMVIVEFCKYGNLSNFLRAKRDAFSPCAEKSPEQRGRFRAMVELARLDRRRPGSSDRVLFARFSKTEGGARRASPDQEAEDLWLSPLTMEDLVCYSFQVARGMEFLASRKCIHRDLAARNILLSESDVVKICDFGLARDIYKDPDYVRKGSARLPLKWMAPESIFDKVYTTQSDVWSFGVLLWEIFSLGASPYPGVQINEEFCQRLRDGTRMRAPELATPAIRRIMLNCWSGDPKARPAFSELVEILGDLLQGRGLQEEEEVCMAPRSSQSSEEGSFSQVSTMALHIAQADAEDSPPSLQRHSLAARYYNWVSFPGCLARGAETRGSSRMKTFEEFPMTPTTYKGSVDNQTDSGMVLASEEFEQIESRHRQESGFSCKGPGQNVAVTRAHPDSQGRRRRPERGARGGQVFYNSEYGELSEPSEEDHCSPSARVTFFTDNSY

Row | Structure (SMILES) | IC50 [1] [µM] | IC50 [2] [µM] | IC50 [3] [µM] | IC50 (Aurora kinase A) [µM]
1 | COc1ccc(C2=C(c3c[nH]c4ccccc34)C(=O)NC2)cc1 | 8.7 | 9.9 | 12 | 16
2 | COc1cc(C2=C(c3cn(C)c4ccccc34)C(=O)NC2)cc(OC)c1OC | 11 | 5 | 9.2 | 3.2
3 | COc1cc(C2=C(c3cn(COC(C)(C)C)c4ccccc34)CNC2=O)cc(OC)c1OC | 4.8 | 20 | 28 | 30

Second part, the molecule after the results:

Row | IC50 [1] [µM] | IC50 [2] [µM] | IC50 [3] [µM] | IC50 (Aurora kinase A) [µM] | Structure (SMILES)
4 | 9.4 | 2.2 | 7.7 | 3.2 | COc1cc(C2=C(c3c[nH]c4ccccc34)C(=O)NC2)cc(OC)c1OC
5 | 2.5 | 3 | 16 | 47 | COc1cc(C2=C(c3cn(CC(O)CO)c4ccccc34)CNC2=O)cc(OC)c1OC (centres undefined)
6 | 0.037 | 6.1 | 10 | 16 | COc1cc(C2=C(c3c[nH]c4ccccc34)CNC2=O)cc(OC)c1OC
